Screening data deposited in PubChem BioAssay by Johns Hopkins Ion Channel Center.
Only some compounds are listed: those with a hit (about 3.7% of all), similar ones and a draw of the others.
hERG protect: hERG rescue from dofetilide block, primary screen, cell-based, CHO-hERG, FluxOR thallium flux, dofetilide IC70. dofetilide IC70 present. activation (rescue from dofetilide block), less the hit threshold, % at 10 µM. actives 0.51% (n = 310,000). AID 1511, 2009;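 active means activation above the mean of controls blocked by dofetilide plus 5 SD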;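 further: thallium influx through hERG after potassium depolarization seen as dye fluorescence rise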
KCNQ1 pot: potentiators or activators of KCNQ1 channel, primary screen, cell-based, thallium flux, high-throughput | Potassium voltage-gated channel subfamily KQT member 1 (Homo sapiens), P51787 | CHO-K1 KCNQ1, thallium flux FluxOR fluorescence; hits give high values | actives 0.35% (n = 310,000) | B-score at 10 µM | AID 2648, 2010;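 active means fluorescence ratio B-score, a plate-corrected score, at least three library SD, with initial intensity B-score within 5 SD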
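Assay system: CHO-K1 cells stably expressing KCNQ1. Medium: assay buffer for compound exposure, DMSO matched across wells. Timing: 37 °C overnight plating, 90-min dark dye load, 20-min compound pretreatment. Signal: kinetic FluxOR fluorescence, 10 s baseline plus 110 s post-stimulus.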
Kir21 block: inhibitors of mouse Kir2.1 inward-rectifier potassium channel; HEK293-Kir2.1, FluxOR thallium flux fluorescence; hits give low values; B-score at 10 µM; actives 0.85% (n = 310,000); AID 1672, 2009;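 active means fluorescence ratio B-score at or below minus 3 SD of library scores, with starting-brightness B-score within 2 SD, cut at about -4.2 in these data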;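 further: channel flux triggered by added potassium and thallium sulfate stimulus; B-score of peak minus minimum fluorescence over baseline after thallium stimulus; more negative B-score means stronger Kir2.1 block with less thallium influx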
KCNQ1 inh: inhibitors of human KCNQ1 channel, primary screen, cell-based, thallium flux, high-throughput; actives 1.3% (n = 310,000); Potassium voltage-gated channel subfamily KQT member 1 (Homo sapiens), P51787; AID 2642, 2010; CHO-K1 KCNQ1, FluxOR thallium flux fluorescence; hits give high values; B-score at 10 µM;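 active means compounds whose thallium flux B-score, printed positive for inhibition, exceeds three library SD while starting fluorescence stays within three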;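 further: channel opened by potassium depolarization with thallium stimulus after 20 min compound exposure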
KCNK3 block: human KCNK3 channel inhibitors, primary screen, CHO cells, FluxOR thallium flux, B-score; actives 0.84% (n = 340,000); B-score at 10 µM; Potassium channel subfamily K member 3 (Homo sapiens), O14649; FluxOR fluorescence; hits give low values;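 active means B-score under library mean minus 4 SD, starting fluorescence ratio at most library mean plus 5 SD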;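 further: more negative B-score means stronger inhibition of thallium flux through KCNK3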
Target sequence (O14649 whole entry, looked up): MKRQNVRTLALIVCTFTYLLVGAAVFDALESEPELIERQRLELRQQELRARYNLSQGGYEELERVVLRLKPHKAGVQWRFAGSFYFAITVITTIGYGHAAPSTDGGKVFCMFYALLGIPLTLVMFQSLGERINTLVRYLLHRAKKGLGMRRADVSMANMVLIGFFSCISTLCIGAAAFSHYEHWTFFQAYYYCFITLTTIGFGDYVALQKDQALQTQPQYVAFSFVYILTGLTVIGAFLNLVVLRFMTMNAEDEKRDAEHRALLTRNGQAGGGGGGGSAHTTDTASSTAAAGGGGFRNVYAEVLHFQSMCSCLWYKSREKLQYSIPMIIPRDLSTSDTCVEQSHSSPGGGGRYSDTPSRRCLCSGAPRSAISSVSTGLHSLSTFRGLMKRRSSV
KCNK9 block: KCNK9 potassium channel inhibitors, primary screen, HEK293 cells, thallium flux. Potassium channel subfamily K member 9 (Homo sapiens), Q9NPC2. FluxOR thallium flux fluorescence; hits give low values. B-score at 10 µM. actives 1.2% (n = 310,000). AID 488922, 2010;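 active means ratio B-score over 3 SD below the library mean, with starting fluorescence within 5 SD of its mean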;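 further: negative B-score means less thallium flux so channel inhibition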
The depositor's hits bear a star; i = inactive; . = not tested or not shown.

SMILES | hERG protect | KCNQ1 pot | Kir21 block | KCNQ1 inh | KCNK3 block | KCNK9 block
COc1ccc(OCc2cccc(C(=O)Nc3ccc(CN4CCCCC4)cc3)c2)cc1 | -13 | i | -3.1 | i | i | i
O=S(=O)(NCc1ccccc1)NCc1ccc(Cl)cc1Cl | -12 | i | 0.74 | i | i | i
COc1ccc(S(=O)(=O)N2CCOCC2)cc1NS(=O)(=O)c1ccc(F)c(F)c1 | . | . | . | . | i | .
CCCCOC(=O)c1ccc(NC(=S)NC(=O)c2c(Cl)cnn2CC)cc1 | 0 | 75* | 0.46 | i | i | i
c1ccc2c(Nc3ccc4c(c3)OCCO4)c3c(nc2c1)CCC3 | -13 | i | -0.98 | i | i | i
CCCc1nc2oc3c(NCCN(C)C)ncnc3c2c2c1CCCC2 | -7 | 8* | -0.53 | i | i | i
Cc1onc(-c2ccccc2Cl)c1C(=O)NCCn1c(C)cc2ccccc21 | -14 | i | -0.23 | i | i | i
Cc1cc(Cl)c(OCCOCCN2CCC(C)CC2)c(Br)c1 | -8 | i | -5.2* | i | i | i
CC(O)Cc1cn([C@@H](CCCCN)C(=O)N2CCNCC2)nn1 (some centres not stated) | -7 | 19* | -0.55 | i | i | i
CC(NC(=O)c1cccs1)C(S)c1ccccc1 (configuration not stated) | -6 | i | -0.77 | i | i | -6.6*
CCCN1CCN(CCCNC(=O)c2cc3c(s2)-c2c(C)cccc2OC3)CC1 | -19 | i | -0.85 | i | i | i
Cc1cnc(=O)[nH]c1SCc1ccc([N+](=O)[O-])cc1 | -8 | i | 1.8 | i | i | -7.3*
CCCCNCCOc1ccccc1-c1ccccc1 | -13 | i | -4.4* | i | i | i
CC1=CC=CN2C1=NC(=O)CC2(C)C(=O)N(CC(=O)NC1CCCC1)c1cc(C)cc(C)c1 (configuration not stated) | -7 | i | -0.79 | i | i | i
CCOC(=O)/C(C#N)=C\C=C1C=CN(C)C=C1 | -15 | i | -6.8 | 8* | i | i
Cc1ccc(CNCC(O)(c2ccc(F)cc2)c2ccc(F)cc2)cc1 | -16 | i | -4.1 | i | i | i
CC(CNC(=O)COc1ccccc1)OC(=O)Nc1ccc(Cl)c(Cl)c1 (configuration not stated) | -23 | 9* | 1.4 | i | i | i
O=C(Cc1ccc(F)cc1)Nc1ccccc1N1CCCC1 | -9 | i | -5.4* | i | i | i
Cc1ccc(S(=O)(=O)N2CCCCC2)cc1NC(=O)c1cc2ccccc2o1 | . | . | . | . | -9* | .
Cc1cc(C)cc(-n2c(C)cc(/C=N\NC(=O)COc3cccc4cccnc34)c2C)c1 | -10 | i | -2.3 | 7* | i | i
CCCn1c(C(O)c2cccc(OC)c2)nc2ccccc21 (configuration not stated) | -2 | i | -1.9 | i | i | i
COc1ccc(/C=C(\C#N)c2nc3ccccc3[nH]2)cc1O | -2 | i | 1.6 | i | i | i
O=[n+]1c2c(n([O-])c3cc(F)c(N4CCCC4)cc31)CCC2 | -28 | i | -7.4 | i | i | i
O=C(CCc1nnc(CCCCc2ccccc2)o1)NCCN1CCOC1=O | -7 | i | -1.2 | i | i | i
CCN(CC)c1ccc(NC(=S)NC(=O)c2ccco2)cc1 | 53* | 35* | -0.23 | i | i | i
SMILES | hERG protect | KCNQ1 pot | Kir21 block | KCNQ1 inh | KCNK3 block | KCNK9 block
Cc1nc(Cl)c(C(=O)NC(=O)NCc2ccccc2)c(C)c1Cl | -9 | i | 0.86 | i | i | i
Cc1ccc(C(C)NC(=S)NC2CCCCC2)cc1C (configuration not stated) | 6.2* | i | -5.3* | i | i | i
COc1ccc(-c2csc(NC(=O)C3=NN(c4ccccc4)C(=O)CC3)n2)cc1 | -11 | 105* | 0.8 | i | i | i
COc1cc(NC(=O)c2cc3cccc(OC)c3o2)cc(C(=O)Nc2cccc(C(F)(F)F)c2)c1 | -26 | i | 0.65 | 7* | i | i
CN1CCCC1CCNc1ccc2sc3ccccc3c(=O)c2c1 (configuration not stated) | -25 | i | -15 | i | i | -7.5*
COc1ccc(C(C)C)cc1S(=O)(=O)NC1CCCC1 | -2 | i | 0.29 | i | i | i
O=C1[C@H]2[C@@H](/C=C/c3ccccc3)N3C(=O)CN(Cc4ccccn4)C(=O)[C@@]3(Cc3ccccc3)[C@H]2C(=O)N1c1ccccc1 | -9 | i | 0.26 | i | i | i
COc1ccc(Cl)cc1NC(=O)CSc1nc(N2CCOCC2)nc(N2CCOCC2)n1 | -14 | i | -0.07 | i | i | i
COc1cccc(CC(=O)Nc2nc3ccccc3[nH]2)c1 | 4.9* | i | 0.47 | i | i | i
COC(=O)c1ccc(C2C(C#N)=C(N)Oc3cc(O)ccc32)cc1 (configuration not stated) | 61* | i | 1.2 | i | i | i
CCN(CC)c1nc(OCCNC(=O)Nc2ccccc2)nc(N(CC)CC)n1 | -11 | i | -5.3* | 10* | i | -7.9*
O=C(NCc1ccccn1)Nc1cccc(Cl)c1Cl | -11 | i | 0.02 | i | i | i
Cc1ccc(S(=O)(=O)N(C)C)cc1NC(=O)c1cc(=O)[nH]c2ccccc12 | -10 | i | 0.01 | i | i | i
